# Measured values taken from ChEMBL document CHEMBL1133473, “Synthesis and antiviral activity of 4-benzyl pyridinone derivatives as potent and selective non-nucleoside human immunodeficiency virus type 1 reverse transcriptase inhibitors” (J Med Chem, 2000).
# Several values for one entry are separate records, joined by “and”; a condition that tells them apart may be missing. Equal values may be shown once.
# Tests used:
# [1] = test system: Human immunodeficiency virus 1; experiment: Selectivity index is the ratio of CC50 to IC50; format: functional
# [2] = test system: CEM-SS; experiment: Tested for cytotoxic concentration on HIV-I Lai wild type in CEM-SS cell line; format: functional; conditions: Homo sapiens
# Procedure, shortened: (§1)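 CEM-SS cells, uninfected, cultured 5 days with compound. Compounds were taken from a DMSO solution at 10^-2 M (10^-3 M or lower if insoluble), diluted 1:100 in medium, then serially diluted in medium.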
# [3] = test system: CEM-SS; experiment: Tested for inhibitory concentration on HIV-I Lai wild type in CEM-SS cell line; format: functional, cell-based; conditions: Homo sapiens
# Procedure, shortened: (§2)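 CEM-SS lymphocytic cells infected with 100 TCID50 of HIV-1 LAI, or of the nevirapine-resistant N119 strain carrying an RT codon 181 mutation. Virus adsorbed 30 min, unbound virus removed by two washes, then cells cultured 5 days with serial compound dilutions. Read-out: RT activity of particles released into the supernatant. IC50 from a computer median effect plot of dose-effect data.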
# [4] = test system: Human immunodeficiency virus 1; experiment: Tested for cytotoxic concentration on HIV-I nevirapine resistant strain.; format: functional; procedure, shortened: as §1
# [5] = test system: Human immunodeficiency virus 1; experiment: Inhibitory concentration against HIV-1 AZTres.; format: functional, organism-based
# Procedure, shortened: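 AZT-resistant HIV-1 isolate A018 G910-6 tested in cell culture; virus production measured as RT activity of particles released into the culture supernatant.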
# [6] = test system: Human immunodeficiency virus 1; experiment: Inhibitory concentration against HIV-1 IIIB strain; format: functional, organism-based
# Procedure, shortened: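 MT4 cells infected with HIV-1 IIIB; antiviral effect read as protection from virus-induced cytopathogenicity by MTT. Compounds taken from DMSO stock, diluted in culture medium.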
# [7] = test system: Human immunodeficiency virus 1; experiment: Inhibitory concentration against HIV-1 Bal/Mono; format: functional, organism-based
# Procedure, shortened: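 Macrophage-tropic HIV-1 Bal in monocyte-derived macrophages kept serum-free in AIM V medium with 100 U/mL GM-CSF. Virus output measured as supernatant particle-associated RT activity.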
# [8] = test system: Human immunodeficiency virus 1; experiment: Tested for inhibitory concentration on HIV-I nevirapine resistant strain.; format: functional, organism-based; procedure, shortened: as §2
# [9] = target: Human immunodeficiency virus type 1 reverse transcriptase (Human immunodeficiency virus 1, UniProt Q72547); experiment: Tested for inhibitory concentration on HIV-1 Reverse transcriptase in the presence of poly(c)-oligo-(dG)
# Procedure, shortened: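 Recombinant HIV-1 RT purified from yeast, 20-50 nM. Reaction at 37 °C for 10 min in 50 mM Tris-HCl pH 8.0, 5 mM MgCl2, 4 mM DTT, 80 mM KCl, BSA, 0.48 A260 units/mL poly(C)-oligo(dG) (5:1), 2 µM dGTP plus [3H]dGTP. Stopped with cold 10% TCA plus 0.1 M pyrophosphate; precipitates filtered, scintillation counted. Compounds dissolved in DMSO.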
# [10] = Cytotoxicity against PBMC cells infected with HIV-2 D 194; format: functional; conditions: Human immunodeficiency virus 2, PBMC
# [11] = test system: MT4; experiment: Cytotoxicity against MT-4 cells infected with HIV-1 AZTres; format: functional; conditions: Homo sapiens
# [12] = Inhibitory concentration against HIV-2 D 194; format: functional
# Procedure, shortened: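 Cell-based antiviral assay against this HIV-2 isolate. Compounds were dissolved in DMSO as 10^-2 M stocks, or 10^-3 M or lower when insoluble, diluted 1% in culture medium, then serially diluted in medium. Virus production was read as reverse transcriptase activity of particles released into the culture supernatant. IC50 was taken from a median-effect plot of the dose-effect data.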
# [13] = Cytotoxicity against Macrophages infected with HIV-1 Bal/Mono; format: functional; conditions: Human immunodeficiency virus 1
# [14] = test system: Human immunodeficiency virus 1; experiment: Selectivity index is the ratio of CC50 to IC50 against HIV-1 nevirapine resistant strain; format: functional
# [15] = Cytotoxicity against PBMC cells infected with HIV-1 IIIB strain; format: functional; conditions: Human immunodeficiency virus 1, PBMC
# [16] = test system: MT4; experiment: Cytotoxicity against MT-4 cells infected with HIV-1 IIIB strain; format: functional; conditions: Homo sapiens
compound,measurement,setting,value
CCOC(=O)Nc1c(O)nc(C)c(CC)c1Cc1cc(C)cc(C)c1,SI,[1],>21
same,CC50,[2],> 10000 nM
same,IC50,[3],460 nM
Cc1cn([C@H]2C[C@H](N=[N+]=[N-])[C@@H](CO)O2)c(=O)[nH]c1=O [ZIDOVUDINE],SI,[1],>33333
same,IC50,[3],3 nM
CCc1c(C)[nH]c(=O)c(N(C)C)c1Cc1cc(C)cc(C)c1,CC50,[4],> 1000 nM
same,IC50,[5],0.2 nM
same,IC50,[6],2.4 nM and 0.58 nM
same,IC50,[7],0.004 nM
same,IC50,[8],40 nM
same,IC50,[9],20 nM
same,SI,[1],>5000
same,CC50,[10],> 1000 nM
same,CC50,[2],> 1000 nM
same,IC50,[3],0.2 nM
same,CC50,[11],> 1000 nM
same,IC50,[12],> 1000 nM
same,CC50,[13],> 1000 nM
same,SI,[14],>25
same,CC50,[15],> 1000 nM
same,CC50,[16],> 1000 nM
CCc1c(C)nc(OC)c(NC(=O)C(C)(C)C)c1Cc1ccccc1,CC50,[2],> 1000 nM
same,IC50,[3],> 1000 nM
CCc1c(C)[nH]c(=O)c(NC=O)c1Cc1cc(C)cc(C)c1,CC50,[4],> 10000 nM
same,IC50,[5],71 nM
same,IC50,[7],21 nM
same,IC50,[8],2900 nM
same,IC50,[9],200 nM
same,SI,[1],>3333
same,CC50,[10],> 10000 nM
same,CC50,[2],> 10000 nM
same,IC50,[3],3 nM
same,CC50,[11],> 10000 nM
same,IC50,[12],> 10000 nM
same,CC50,[13],> 10000 nM
same,SI,[14],>3
same,CC50,[15],> 10000 nM
same,CC50,[16],> 10000 nM
CCc1c(C)nc(OC)c2c1C(c1cc(C)cc(C)c1)OC(O)(C(C)(C)C)N2 (centres undefined),SI,[1],>2
same,CC50,[2],> 10000 nM
same,IC50,[3],4200 nM
CCc1c(C)nc(OC)c2c1C(c1cc(C)cc(C)c1)OC(C(C)(C)C)=N2 (centres undefined),CC50,[2],> 10000 nM
same,IC50,[3],> 10000 nM
CCc1c(C)nc(O)c(NC(=O)CNC(=O)OC(C)(C)C)c1Cc1cc(C)cc(C)c1,SI,[1],12
same,CC50,[2],86000 nM
same,IC50,[3],6700 nM
CCc1cc(NCc2cc(C)c(C)cc2OC)c(O)nc1C,IC50,[3],8 nM
CCc1c(C)nc(O)c(NC(=O)CN)c1Cc1cc(C)cc(C)c1,SI,[1],>5555
same,CC50,[2],> 100000 nM
same,IC50,[3],18 nM
CCc1c(C)[nH]c(=O)c(NC)c1Cc1cc(C)cc(C)c1,CC50,[4],> 10000 nM
same,IC50,[5],76 nM
same,IC50,[7],720 nM
same,IC50,[8],1700 nM
same,SI,[1],>333
same,CC50,[10],> 10000 nM
same,CC50,[2],> 10000 nM
same,IC50,[3],30 nM
same,CC50,[11],> 10000 nM
same,IC50,[12],> 10000 nM
same,CC50,[13],> 10000 nM
same,SI,[14],>5.5 and >10
same,CC50,[15],> 10000 nM
same,CC50,[16],> 10000 nM
CCc1c(C)nc(O)c(N)c1Cc1ccccc1,SI,[1],>136
same,CC50,[2],> 100000 nM
same,IC50,[3],730 nM
Cc1c(Sc2ccccc2)n(COCc2ccccc2)c(=O)[nH]c1=O,IC50,[9],300 nM
CCc1c(C)nc(O)c(NC(=O)C(C)(C)C)c1C(C)(O)c1cc(C)cc(C)c1 (centres undefined),SI,[1],>8
same,CC50,[2],> 100000 nM
same,IC50,[3],12000 nM
CCOCn1c(Cc2cc(C)cc(C)c2)c(C(C)C)c(=O)[nH]c1=O,SI,[1],72000
same,CC50,[2],43000 nM
same,IC50,[3],0.6 nM
CCOC(=O)Nc1c(O)ncc(C)c1Sc1cc(C)cc(C)c1,SI,[1],>13
same,IC50,[3],7500 nM
CCc1cc(N)c(O)nc1C,SI,[1],>3
same,CC50,[2],> 100000 nM
same,IC50,[3],30000 nM
CCc1c(C)nc(O)c(N)c1C(O)c1cc(C)cc(C)c1 (centres undefined),CC50,[4],> 10000 nM
same,IC50,[5],420 nM
same,IC50,[6],3400 nM and 690 nM
same,IC50,[7],180 nM
same,IC50,[8],4500 nM
same,SI,[1],>10
same,CC50,[10],> 10000 nM
same,CC50,[2],> 10000 nM
same,IC50,[3],1000 nM
same,CC50,[11],> 10000 nM
same,IC50,[12],> 10000 nM
same,CC50,[13],> 10000 nM
same,SI,[14],>2
same,CC50,[15],> 10000 nM
same,CC50,[16],10000 nM
